Screens from PubChem.
A selection: hits, their analogues and other compounds. The true share with any hit is near 1.9%.
Scp1 inh: Scp-1 phosphatase inhibitors, primary screen, biochemical, colorimetric, uHTS; Recombinant Scp1, phosphopeptide, malachite green phosphate absorbance; inhibition, % at 20 µM; 340,000 tested, 0.88% active; AID 493091, 2011;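 active = inhibition above about 50% at 20 µM, limit read from the data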;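 note: plate controls were DMSO wells with enzyme for no effect and wells lacking enzyme for full effect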
Target sequence (Q9GZU7 76-261 limits assumed): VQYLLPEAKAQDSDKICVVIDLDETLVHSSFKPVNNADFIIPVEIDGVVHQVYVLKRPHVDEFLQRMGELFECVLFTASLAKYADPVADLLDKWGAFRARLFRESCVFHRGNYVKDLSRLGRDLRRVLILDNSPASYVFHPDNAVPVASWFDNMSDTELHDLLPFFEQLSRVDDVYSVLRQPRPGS
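Test system: SCP-1 phosphatase catalytic domain, residues 76-261; measured by: colorimetric phosphate reagent with accelerator and stabiliser, absorbance at 630 nm; timing: enzyme reaction 45 min at room temperature, colour 5 min, stabilisation 30 min; also added: Phosphorylated 17-residue peptide substrate; compound dosing: one concentration, 20 µM, with 1.0% DMSO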
SUMO1 PPI mod: modulators of SUMO1 protein-protein interactions, primary screen, biochemical, uHTS; SUMO1 binding to a labelled peptide, TR-FRET, 1 h; inhibition, % at 20 µM; 360,000 tested, 0.33% active; AID 602429, 2012; in the data active = inhibition above about 37%
Target sequence (P63165 whole entry, looked up): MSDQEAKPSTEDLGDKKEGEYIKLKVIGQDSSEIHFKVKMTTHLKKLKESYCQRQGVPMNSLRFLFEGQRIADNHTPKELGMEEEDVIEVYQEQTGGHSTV
FAS-TE inh: FAS thioesterase domain inhibitors, primary screen, biochemical, fluorescence intensity, uHTS; recombinant FAS-TE, OMFH fluorogenic substrate, fluorescence endpoint; inhibition, % at 15 µM; 360,000 tested, 0.67% active; Fatty acid synthase (Homo sapiens), P49327;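 active = compounds whose normalised, plate-corrected inhibition of enzyme fluorescence in the single-dose primary screen is 50% or more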;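 note: 0% = DMSO with enzyme and 100% = substrate without enzyme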
LMPTP inh: LMPTP phosphatase inhibitors, primary screen, biochemical, fluorescence intensity, uHTS. Low molecular weight phosphotyrosine protein phosphatase (Homo sapiens), P24666. recombinant LMPTP-A, OMFP fluorogenic substrate. inhibition, % at 20 µM. 360,000 tested, 0.22% active. AID 651560, 2012;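 active = compounds that cut the enzyme signal by at least half of the control window in the single-dose screen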;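 note: plate controls were DMSO wells with enzyme plus substrate for no effect and substrate without enzyme for full effect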
Target sequence (P24666 whole entry, looked up): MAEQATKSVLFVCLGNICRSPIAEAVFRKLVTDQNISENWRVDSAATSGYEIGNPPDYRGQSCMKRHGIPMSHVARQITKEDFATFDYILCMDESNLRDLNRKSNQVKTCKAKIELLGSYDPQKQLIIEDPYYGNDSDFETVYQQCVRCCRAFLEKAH
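Test system – LMPTP-A enzyme · Amount – LMPTP-A at 0.625 nM final in the reaction · Buffer or medium – Bis-Tris pH 6.0, DTT, detergent · Reagent – OMFP 400 µM · Doses – single 20 µM dose · Schedule – reaction 50 min, room temperature, dark · Detection – fluorescence intensity of OMFP turnover product · Evaluation – percent inhibition versus substrate-only and uninhibited controls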
STEP block: STEP phosphatase inhibitors, primary screen, biochemical, fluorescence intensity, uHTS. 360,000 tested, 0.25% active. inhibition, % at 20 µM. recombinant STEP, OMFP fluorogenic substrate;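 active = inhibition at 20 µM, scaled per plate between control wells, above about 37%, limit read from the data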;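 note: 0% = DMSO with enzyme and substrate and 100% = substrate only without enzyme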
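Assay system: isolated STEP enzyme. Buffer or medium: pH 6.0 Bis-Tris with DTT and Tween 20. Also added: fluorogenic phosphatase substrate OMFP at 25 µM final. Dosing: 20 µM, 1% DMSO. Timing: 20 min reaction, room temperature, in the dark. Measured by: fluorescence intensity, excitation 480 nm, emission 540 nm. Evaluation: normalized % inhibition.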
Scp-1 conf: Scp-1 phosphatase inhibitors, retest, confirmation, biochemical, colorimetric, single concentration | shares compounds with Scp1 inh | recombinant SCP-1 catalytic domain, phosphate release, malachite green absorbance | inhibition, % at 20 µM | 2,500 tested, 61% active | AID 540281, 2011;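 note: plate controls were DMSO with enzyme for no effect and buffer wells lacking enzyme for full effect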
MG interference: colorimetric readout interference by compounds, confirmation, artefact control for Scp-1 inhibitor project, biochemical, single concentration. shares compounds with Scp1 inh. Colorimetric interference counterscreen, malachite green absorbance 630 nm. apparent inhibition (interference), % at 20 µM. 2,500 tested, under 10 active;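 note: compounds added after enzyme reaction finished so only phosphate colour detection is probed; plate controls were DMSO wells with completed Scp-1 reaction for no effect and substrate wells lacking enzyme for full effect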
Scp1 DSF: Scp-1 binding by thermal shift, confirmation, orthogonal assay for Scp-1 inhibitor project, biophysical, differential scanning fluorimetry | shares compounds with Scp1 inh | Recombinant SCP1, Sypro Orange thermal shift Tm | thermal shift relative to vanadate control, % at 40 µM | 1,500 tested, 25% active | AID 540329, 2011;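 active = substances whose mean melting-temperature shift, as a percentage of the reference inhibitor's shift, reaches about 5.3%, limit read from the data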;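 note: 0% = Tm of DMSO wells and 100% = Tm with sodium orthovanadate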
Active calls of the source: *; / = not tested or not shown.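 Rule for the calls, unless noted: active = inhibition of at least 30% at 20 µM; inactive = the rest.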

SMILES	Scp1 inh	SUMO1 PPI mod	FAS-TE inh	LMPTP inh	STEP block	Scp-1 conf	MG interference	others
C=C(C)C(=O)Nc1cccc(C2=NOC3(C2)C[C@H](C(N)=O)N(C(=O)COc2ccc(Cl)cc2)C3)c1 (some centres not stated)	72*	104*	-7	1	5	75*	2	Scp1 DSF=-8
CC[C@H]1O[C@H](C)CC2=C1C(=O)OC(C)(C)O2	/	-5	-10	-2	/	/	/
O=C(NCCSCc1c(F)cccc1Cl)c1ccc(CN2CCOCC2)cc1	-2	-2	-6	-1	-2	/	/
CN(CC(=O)NC(=O)NCc1ccco1)Cc1nc2ccccc2c(=O)[nH]1	86*	3	-4	0	0	73*	-7	Scp1 DSF=-4
Cc1csc(NC(=O)CSc2sc3c(O)cc(=O)[nH]c3c2C#N)n1	68*	25	1	20	32	53*	-18	Scp1 DSF=12*
O=c1c(Cl)c(N/N=C/c2ccc(Br)cc2)cnn1-c1ccccc1	59*	-2	10	52*	2	61*	-20	Scp1 DSF=-12
CC(C)c1cccc(-c2ccc3c(c2)S(=O)(=O)c2cccc(C(=O)NCc4ccco4)c2C3=O)c1	68*	3	6	2	2	49*	0	Scp1 DSF=11*
Cc1cc(C)cc(C(O)c2ncc(-c3ccccc3Cl)[nH]2)c1 (configuration not stated)	/	5	1	2	-1	/	/
COc1ccc(-c2csc(C(C)(O)c3ccc(F)c(F)c3)n2)cc1 (configuration not stated)	/	-2	34	2	0	/	/
COC(=O)C1(Cc2ccccc2)NC(c2ccc(F)cc2)C2C(=O)N(C)C(=O)C21 (configuration not stated)	0	-1	1	1	-4	/	/
Cc1ccc(C(=O)N/N=C\C=C\c2ccc(Br)cc2)cn1	72*	-19	2	1	6	48*	-6	Scp1 DSF=-16
O=C(COC(=O)CCOc1ccccc1)NCc1ccco1	102*	2	-5	6	0	58*	-14	Scp1 DSF=-1
CCCOC(=O)c1cc(-c2ccc(/C=C3/C(=O)N(C)C(=O)C(C#N)=C3C)o2)ccc1Cl	10	8	4	1	-2	/	/
OC[C@@H]1CN(CCN2CCOCC2)C[C@H](n2cnc3c(Nc4ccccc4)ncnc32)O1	/	-5	-9	0	-1	/	/
COc1ccc2[nH]cc(C(O)CN3CCC(C(N)=O)CC3)c2c1 (configuration not stated)	71*	-2	-6	1	0	2	-1
CCN(CC)CCNC(=O)c1ccc(NC(=O)C2CCN(c3ncnc4sc(C)c(C)c34)CC2)cc1	112*	-7	-4	1	-1	-14	-8
CCO[C@@H]1OC(C(=O)NCc2ccccc2)=C[C@H](C(C)(C)C)[C@H]1CCCO	-3	3	10	-1	0	/	/
CC(=O)Nc1nonc1-c1nc2ccccc2n1Cc1ccccc1	3	3	16	0	0	/	/
COc1ccc(N2CC(C(=O)N/N=C/c3ccccc3)CC2=O)cc1 (configuration not stated)	14	-2	-4	-1	-1	-23	-22
NCCNc1ccc(C(=O)N2c3ccccc3Sc3ccccc32)cc1[N+](=O)[O-]	11	-125	-55	-2	4	/	/
Cc1ccc(NC(=O)CCCCCC2NC(=O)NC2C)cc1 (configuration not stated)	-3	2	-4	0	1	11	4
CC(C)N1CC(COc2ccc(Cl)cc2Cl)OC1=O (configuration not stated)	-1	8	0	0	0	/	/
COc1ccccc1CNC(=O)c1cnccn1	56*	2	-1	0	-2	57*	-11	Scp1 DSF=0
COc1ccccc1CNC(=O)COC(=O)c1cnc(C)cn1	/	-2	-9	0	-1	/	/
CCCN(C)C1CN(Cc2cn(Cc3ccc(F)cc3)nn2)S(=O)(=O)C1 (configuration not stated)	/	2	-10	-2	/	/	/
SMILES	Scp1 inh	SUMO1 PPI mod	FAS-TE inh	LMPTP inh	STEP block	Scp-1 conf	MG interference	others
CCc1c(C)nc2cc(-c3ccc(Cl)cc3)[nH]n2c1=O	-7	6	-1	1	2	/	/
CCc1nc2oc3ccccc3c(=O)c2c(=O)n1-c1ccc(C)cc1	65*	11	-3	47	5	56*	-16	Scp1 DSF=4
O=C(N/N=C/c1ccc(-c2cccc([N+](=O)[O-])c2)o1)c1ccc([N+](=O)[O-])cc1	52*	-11	26	2	3	-20	-18
COCCn1c(=NC(=O)c2cccs2)sc2cc(NC(C)=O)ccc21	-5	-1	-9	0	-1	/	/
NC(=O)CCC(NS(=O)(=O)c1ccc(Cl)cc1)C(=O)NCc1ccc(Cl)cc1 (configuration not stated)	-9	7	-6	-2	-1	-13	-16
Cc1ccc(N2CC(C(=O)Nc3nnc(SCCC4OCCO4)s3)CC2=O)cc1 (configuration not stated)	-8	7	-9	-1	-3	-22	-19
CC(/C=C/c1ccco1)=N\NC(=O)c1cccnc1	55*	-6	-9	0	-2	33*	-11	Scp1 DSF=-16
O=C(NNC(=O)c1cccc(S(=O)(=O)N2CCCCC2)c1)c1ccccc1	-1	0	-4	1	0	/	/
CN(C)S(=O)(=O)c1ccc(Cl)c(NC(=O)COC(=O)/C=C/c2ccco2)c1	69*	-3	7	6	6	46*	-13	Scp1 DSF=-4
